Measured values as given in PMC12377187 (RSC Advances, 2025).
Like-named read-outs stand apart in the source and are kept apart here.

Legend:
[1] = system: MDA-MB-231 – human breast cancer cell line; assay: MTT cytotoxicity, MDA-MB-231 cell line; assay type: cell-based; settings: MDA-MB-231, 72 h, read-out: IC50 MDA-MB-231
How it was run: (§1)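 Cells seeded at 5000 per well in Eagle's MEM with 10% fetal calf serum, 2 mM L-glutamine, penicillin and streptomycin, then pre-incubated 24 h at 37 °C, 5% CO2. A concentration series of test compound in DMSO, with a reference drug, was applied for 72 h. MTT added for 4 h at 37 °C, formazan dissolved in ethanol, OD read at 570 nm. Inhibition calculated against blank and control absorbances.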

[2] = system: RD – rhabdomyosarcoma cell line; assay: MTT cytotoxicity, RD cell line; assay type: cell-based; settings: 72 h
How it was run: as §1

HT-29 cell line = settings: cited from earlier work
SW620 cell line = settings: cited from earlier work
[3] = Rhabdomyosarcoma cell, read-out: IC50 RD, MTT, 72 h, mean ± SD
[4] = read-out: IC50 RD, MTT, mean ± SD

Row | SMILES | IC50 [1] [µM] | IC50 [2, 3] [µM] | IC50 [2, 4] [µM] | inhibitory activity against HT-29 (HT-29 cell line) [%] | inhibitory activity against SW620 (SW620 cell line) [%]
1 | O=c1c2cc(Cl)ccc2nc(-c2ccccc2)n1N=Cc1ccc([N+](=O)[O-])cc1 [Compound 2, 6-Chloro-3-((4-nitrobenzylidene)amino)-2-phenyl-4(3H)-quinazolone] | 104 ± 3.63 | 151 ± 2.06 |  |  | 
2 | O=c1c2cc(Cl)ccc2nc(-c2ccccc2)n1N=Cc1ccc(Cl)c(Cl)c1 [Compound 3, 6-Chloro-3-((3,4-dichlorobenzylidene)amino)-2-phenyl-4(3H)-quinazolone] | 91.5 ± 1.47 | 246 ± 24.3 |  |  | 
3 | O=c1c2cc(Cl)ccc2nc(-c2ccccc2)n1N=Cc1ccc(F)cc1 [Compound 4, 6-Chloro-3-((4-fluorobenzylidene)amino)-2-phenyl-4(3H)-quinazolone] | 21.6 ± 1.11 | 235 ± 8.29 |  |  | 
4 | O=c1c2cc(Cl)ccc2nc(-c2ccccc2)n1N=Cc1c(F)cccc1Cl [Compound 5, 6-Chloro-3-((2-chloro-6-fluorobenzylidene)amino)-2-phenyl-4(3H)-quinazolone] | 148 ± 5.64 | 14.7 ± 0.68 |  |  | 
5 | O=c1c2cc(Cl)ccc2nc(-c2ccccc2)n1N=Cc1ccc2c(c1)OCO2 [Compound 6, 3-((Benzo[d][1,3]dioxol-5-ylmethylene)amino)-6-chloro-2-phenyl-4(3H)-quinazolone] | 10.6 ± 0.67 | 50 to 55 | 54.5 ± 0.81 |  | 
6 | O=c1c2cc(Cl)ccc2nc(-c2ccccc2)n1N=Cc1ccc(Br)cc1O [Compound 7, 3-((4-Bromo-2-hydroxybenzylidene)amino)-6-chloro-2-phenyl-4(3H)-quinazolone] | 8.79 ± 0.34 | 50 to 55 | 51.6 ± 1.19 |  | 
7 | CN(C)c1ccc(C=Nn2c(-c3ccccc3)nc3ccc(Cl)cc3c2=O)cc1 [Compound 8, 6-Chloro-3-((4-(dimethylamino)benzylidene)amino)-2-phenyl-4(3H)-quinazolone] | 101 ± 3.75 | 198 ± 18.9 |  |  | 
8 | O=c1c2cc(Cl)ccc2nc(-c2ccccc2)n1N=Cc1cccc(O)c1 [Compound 9, 6-Chloro-3-((3-hydroxybenzylidene)amino)-2-phenyl-4(3H)-quinazolone] | 84.4 ± 1.26 | 254 ± 14.2 |  |  | 
9 | CCOc1ccc(C=Nn2c(-c3ccccc3)nc3ccc(Cl)cc3c2=O)cc1O [Compound 10, 6-Chloro-3-((4-ethoxy-3-hydroxybenzylidene)amino)-2-phenyl-4(3H)-quinazolone] | 85.5 ± 2.32 | 430 ± 72.9 |  |  | 
10 | O=c1c2cc(Cl)ccc2nc(-c2ccccc2)n1N=Cc1ccc(Cl)cc1Cl [Compound 11, 6-Chloro-3-((2,4-dichlorobenzylidene)amino)-2-phenyl-4(3H)-quinazolone] | 99.4 ± 1.76 | 251 ± 25.5 |  |  | 
11 | O=c1c2cc(Cl)ccc2nc(-c2ccccc2)n1N=Cc1ccccc1Cl [Compound 12, 6-Chloro-3-((2-chlorobenzylidene)amino)-2-phenyl-4(3H)-quinazolinone] | 321 ± 51.8 | 126 ± 6.2 |  |  | 
12 | COc1ccc(C=Nn2c(-c3ccccc3)nc3ccc(Cl)cc3c2=O)cc1OC [Compound 13, 6-Chloro-3-((3,4-dimethoxybenzylidene)amino)-2-phenyl-4(3H)-quinazolone] | 139 ± 4.04 | 130 ± 10.4 |  |  | 
13 | O=c1c2cc(Cl)ccc2nc(-c2ccccc2)n1N=Cc1cccnc1 [Compound 14, 6-Chloro-2-phenyl-3-((pyridin-3-ylmethylene)amino)-4(3H)-quinazolone] | 262 ± 43.9 | 136 ± 17 |  |  | 
14 | O=c1c2cc(Cl)ccc2nc(-c2ccccc2)n1N=Cc1ccco1 [Compound 15, 6-Chloro-3-((furan-2-ylmethylene)amino)-2-phenyl-4(3H)-quinazolone] | 56.6 ± 5.37 | 38.6 ± 1.07 |  |  | 
15 | O=c1c2cc(Cl)ccc2nc(-c2ccccc2)n1N=Cc1cccc([N+](=O)[O-])c1 [Compound 16, 6-Chloro-3-((3-nitrobenzylidene)amino)-2-phenyl-4(3H)-quinazolone] | 301 ± 27.1 | 82.3 ± 1.99 |  |  | 
16 | CCOc1ccc(C=Nn2c(-c3ccccc3)nc3ccc(Cl)cc3c2=O)cc1 [Compound 17, 6-Chloro-3-((4-ethoxybenzylidene)amino)-2-phenyl-4(3H)-quinazolone] | 194 ± 8.83 | 376 ± 8.08 |  |  | 
17 | COc1cccc(C=Nn2c(-c3ccccc3)nc3ccc(Cl)cc3c2=O)c1 [Compound 18, 6-Chloro-3-((3-methoxybenzylidene)amino)-2-phenyl-4(3H)-quinazolone] | 329 ± 47.2 | 84.8 ± 9.35 |  |  | 
18 | O=c1c2cc(Cl)ccc2nc(-c2ccccc2)n1N=Cc1ccccc1O [Compound 19, 6-Chloro-3-((2-hydroxybenzylidene)amino)-2-phenyl-4(3H)-quinazolone] | 37.5 ± 0.63 | 51.1 ± 0.99 |  |  | 
19 | COc1ccc(C=Nn2c(-c3ccccc3)nc3ccc(Cl)cc3c2=O)cc1O [Compound 20, 6-Chloro-3-((3-hydroxy-4-methoxybenzylidene)amino)-2-phenyl-4(3H)-quinazolone] | 198 ± 13.3 | 48.1 ± 3.97 |  |  | 
20 | O=c1c2cc(Cl)ccc2nc(-c2ccccc2)n1N=Cc1ccccc1 [Compound 21, 3-(Benzylideneamino)-6-chloro-2-phenyl-4(3H)-quinazolone] | 121 ± 9.35 | 143 ± 12.7 |  |  | 
21 | CC(=O)O[C@H]1C(=O)[C@@]2(C)[C@H]([C@H](OC(=O)c3ccccc3)[C@]3(O)C[C@H](OC(=O)[C@H](O)[C@@H](NC(=O)c4ccccc4)c4ccccc4)C(C)=C1C3(C)C)[C@]1(OC(C)=O)CO[C@@H]1C[C@@H]2O [PTX, paclitaxel, reference compound] | 0.04 ± 0.02 | 0.58 ± 0.01 |  |  | 
22 | O=c1[nH]cc(F)c(=O)[nH]1 [fluorouracil] |  |  |  | 34.1 | 57.3
